Data set [1] can be described thus: melting temperature; fluorescence melt of hairpins on a sequencing array, two-state fit, raised by 9.35 °C to match UV melts. Particulars: sodium 0.088 M. A digest of the protocol:
(§1)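 In 50 mM Na-HEPES pH 8.0 containing 25 mM NaCl, hairpins from the library on a sequenced MiSeq flow cell were imaged for Cy3 fluorescence at 2.5 °C steps up to 60 °C, with Cy3 and quencher oligos annealed. After normalisation to pre-quench Cy3 and to control constructs, two-state fits with bootstrapping gave melting temperature and folding enthalpy. Four replicates were combined by inverse-variance weighting, and fitted temperatures were shifted up by 9.35 °C to match UV melts.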

A short description of data set [2]: folding enthalpy; higher = less favourable; fluorescence melt of hairpins on a sequencing array, two-state fit. Particulars: sodium 0.088 M. A digest of the protocol:
as §1

For the sequence GCGCTCCCGAAAGGGCGC (((..(((....)))))), the Tm in data set [1] amounted to 62.2 °C. Besides, in data set [2], the folding enthalpy is -35 kcal/mol.
The corresponding values for GTTCTGGCGAAAGCCAAC (((..(((....)))))) are 19.8 °C and -7.18 kcal/mol.
The corresponding values for GCTGCATCGAAAGATAGC (((..(((....)))))) are 35.6 °C and -17 kcal/mol.
The corresponding values for GCGTGGGACGC ((((...)))) are 52.4 °C and -16.9 kcal/mol.
Regarding GGCCACGGAAACATGGCC (((((.(....).))))), the Tm in data set [1] stood at 53.3 °C. Moreover, the folding enthalpy in data set [2] was -49.2 kcal/mol.
The corresponding values for GAGTACGAAAGTAGTCTC ((((((....)))..))) are 49.2 °C and -23.4 kcal/mol.
The corresponding values for GAGTCCGAAAGGAGCCTC ((((((....)))..))) are 34 °C and -14.3 kcal/mol.
The corresponding values for GTTGGGGGAAACTCCAGC (.(((.(....).))).) are 35.8 °C and -23.5 kcal/mol.
For the sequence GCCATGGAAACATGGC ((((((....)))))), in data set [1], the Tm is 67.7 °C. Also, the folding enthalpy in data set [2] was -34 kcal/mol.
The corresponding values for CGGCCGGAAACGGACCCG ((((((....)))..))) are 38.8 °C and -12.1 kcal/mol.
For GCTTACGAAAGTACGAGC ((((((....)))..))), the Tm in data set [1] amounted to 32.1 °C. Also, the folding enthalpy in data set [2] is -20.3 kcal/mol.
The corresponding values for GCGGATGGAAACATCCAC (.(((((....))))).) are 45.3 °C and -14.7 kcal/mol.
The corresponding values for GAAAATGGAAACATTTTC (((((((....))))))) are 51 °C and -44.6 kcal/mol.
For GGCCATGGAAACACAGCC (((..((....))..))), the Tm in data set [1] worked out at 27.6 °C. Also, the folding enthalpy in data set [2] is -13.5 kcal/mol.
The corresponding values for GATCGGATCCCGATC ((((((...)))))) are 56 °C and -38 kcal/mol.
The corresponding values for GATCCTAGTCAGGATC ((((((....)))))) are 51.6 °C and -45.9 kcal/mol.
The corresponding values for GATCACTGATGTGATC ((((((....)))))) are 55.9 °C and -34.5 kcal/mol.
For GTCCACGAAAGTGACGAC ((((((....)))..))), in data set [1], the Tm is 43.9 °C. Moreover, the folding enthalpy in data set [2] was -20.4 kcal/mol.
The corresponding values for GTGGTTGGAAACAACCGC (.(((((....))))).) are 55.7 °C and -31 kcal/mol.
The corresponding values for GCTAACGAAAGTTAAAGC ((((((....)))..))) are 36.7 °C and -18.5 kcal/mol.
The corresponding values for GGACGAGGAAACTCGTTC (.(((((....))))).) are 51.6 °C and -32.5 kcal/mol.
Regarding GATCAGGCACTGATC ((((((...)))))), in data set [1], the Tm is 59.8 °C. Besides, in data set [2], the folding enthalpy is -43.6 kcal/mol.
The corresponding values for GTATTGGGAAACCAACAC ((.((((....)))).)) are 31.4 °C and -15 kcal/mol.
The corresponding values for GTGGACGAAAGTCTCAC ((((((....))).))) are 46.6 °C and -20.1 kcal/mol.
The corresponding values for GGCAACCGAAAGGTAGCC (((.(((....))).))) are 62.4 °C and -33.6 kcal/mol.
With GATCCACGAAAGTGAATC (((.(((....))).))), the Tm in data set [1] came to 42.4 °C. Further, the folding enthalpy in data set [2] was -24.2 kcal/mol.
The corresponding values for GTCCCGGGAAACTGGGAC (((((.(....).))))) are 60 °C and -37.2 kcal/mol.
The corresponding values for GATCGGGGTGCCGATC ((((((....)))))) are 59.3 °C and -52.3 kcal/mol.
The corresponding values for GTGACTCGAAAGAGACAC (((.(((....))).))) are 54.3 °C and -32.1 kcal/mol.
For the sequence GTAAGCGGAAACGTTTGC (.((.((....)).)).), in data set [1], the Tm was 31.9 °C. In addition, in data set [2], the folding enthalpy was -14.9 kcal/mol.
In the case of GTGTTAGAAATAACAC ((((((....)))))), the Tm in data set [1] was found to be 47.1 °C. Moreover, the folding enthalpy in data set [2] was -28.6 kcal/mol.
Turning to GATCTCTGGTGAGATC ((((((....)))))), the Tm in data set [1] worked out at 52.4 °C. Also, the folding enthalpy in data set [2] is -34.1 kcal/mol.
For the sequence GTCGGCGAAAGCCCGAC ((((((....))).))), the Tm in data set [1] worked out at 64.7 °C. The folding enthalpy in data set [2] was -21.9 kcal/mol.
As to GATCCCCAGCGGGATC ((((((....)))))), the Tm in data set [1] came to 59.8 °C. The folding enthalpy in data set [2] is -30.7 kcal/mol.
The corresponding values for GATCCTTAGTAGGATC ((((((....)))))) are 50.3 °C and -35.8 kcal/mol.
The corresponding values for GTGCTCGAAAGAGCGCAC ((((((....)))..))) are 57.1 °C and -11.6 kcal/mol.
CGATGTCGGAAACGATCG (((..(((....)))))): the Tm in data set [1] was 36.2 °C. Besides, in data set [2], the folding enthalpy was -17.3 kcal/mol.
The corresponding values for GATCTGCACGCAGATC ((((((....)))))) are 58.8 °C and -33.1 kcal/mol.
For the sequence GTTGAGGGAAACCTTAAC (((.(((....))).))), in data set [1], the Tm was found to be 37 °C. In data set [2], the folding enthalpy was -31.4 kcal/mol.
The corresponding values for GTATTTGGAAACAAATAC (((((((....))))))) are 50.5 °C and -44.3 kcal/mol.
The corresponding values for GACCTCGGAAACAAGGTC (((((.(....).))))) are 40.9 °C and -32.1 kcal/mol.
The corresponding values for GATCGAGTCATCGATC ((((((....)))))) are 60.7 °C and -35.4 kcal/mol.
For the sequence GACCTCCCGAAAGGGGTC (((..(((....)))))), the Tm in data set [1] is 40 °C. Besides, in data set [2], the folding enthalpy is -15.2 kcal/mol.
The corresponding values for GATCCACTAGTGGATC ((((((....)))))) are 62.3 °C and -40.6 kcal/mol.
The corresponding values for GATCGAGCCCTCGATC ((((((....)))))) are 56.4 °C and -42.1 kcal/mol.
The corresponding values for GGCACCGGAAACGGTACC ((.((((....)))).)) are 50.7 °C and -22.5 kcal/mol.
GATCAGTGGCTGATC ((((((...)))))): the Tm in data set [1] stood at 49.7 °C. Moreover, in data set [2], the folding enthalpy was -22 kcal/mol.
The corresponding values for GGGTTCGAAAGAATCCC ((((((....))).))) are 52 °C and -29 kcal/mol.
On to GCGCCGCGAAAGCTGGGC ((.(.((....)).).)), for which, in data set [1], the Tm was determined as 57 °C. Besides, in data set [2], the folding enthalpy is -16.1 kcal/mol.
The corresponding values for GATCGGTGTTCCGATC ((((((....)))))) are 58.6 °C and -41.3 kcal/mol.
The corresponding values for GATCGATGTCTCGATC ((((((....)))))) are 51.5 °C and -39 kcal/mol.
The corresponding values for GTACGGGCGAAAGCCTAC (((..(((....)))))) are 30 °C and -8.32 kcal/mol.
For the sequence GCTCTGCGAAAGCAGTGC ((.((((....)))).)), the Tm in data set [1] was found to be 62 °C. Further, in data set [2], the folding enthalpy is -16.7 kcal/mol.
As to CGCGGAGCGTCCGCG ((((((...)))))), the Tm in data set [1] amounted to 68.1 °C. Besides, the folding enthalpy in data set [2] was -7.62 kcal/mol.
The corresponding values for GATCCGCATTCGGATC ((((((....)))))) are 59.8 °C and -36.1 kcal/mol.
The corresponding values for GTGAAAGGAAACTCTCAC ((((.((....)).)))) are 26.5 °C and -12.6 kcal/mol.
As to GACAACCCGAAAGGGGTC (((..(((....)))))), in data set [1], the Tm is 39.1 °C. For the same sequence, the folding enthalpy in data set [2] was -12.9 kcal/mol.
The corresponding values for GATCAGGATGCTGATC ((((((....)))))) are 50.3 °C and -43.3 kcal/mol.
Regarding GCTATGCCGAAAGGCAGC (((..(((....)))))), the Tm in data set [1] was found to be 40.2 °C. The folding enthalpy in data set [2] is -12.1 kcal/mol.
The corresponding values for GAGACCGCGAAAGCGCTC (((..(((....)))))) are 26.6 °C and -7.65 kcal/mol.
As to GGTCGCGAAAGCGGTACC ((((((....)))..))), the Tm in data set [1] stood at 46.5 °C. Moreover, the folding enthalpy in data set [2] is -14.5 kcal/mol.
The corresponding values for GAAAGGGGAAACCCTTCC (.(((((....))))).) are 32.1 °C and -19.7 kcal/mol.
As for GCTTGGCGAAAGCAATGC ((.(.((....)).).)), the Tm in data set [1] was found to be 38.4 °C. Also, the folding enthalpy in data set [2] is -12.8 kcal/mol.
The corresponding values for GTTTAAGCGAAAGCTAAC (((..(((....)))))) are 32 °C and -11.8 kcal/mol.
Regarding GGCCTCGAAAGAGGTGCC ((((((....)))..))), in data set [1], the Tm stood at 47.6 °C. Moreover, the folding enthalpy in data set [2] is -13.2 kcal/mol.
The corresponding values for GACAATGGAAACGTTGTC (((((.(....).))))) are 46.5 °C and -34.7 kcal/mol.
The corresponding values for GCATGAACGAAAGTTTGC (((..(((....)))))) are 33.9 °C and -20.5 kcal/mol.
The corresponding values for GACCATGGAAACATGGCC (.(((((....))))).) are 46 °C and -15.2 kcal/mol.
In the case of GAGCGTGGAAACACACCC (.(.(((....))).).), the Tm in data set [1] worked out at 25.4 °C. For the same sequence, in data set [2], the folding enthalpy is -18.9 kcal/mol.
The corresponding values for GCCATTGGAAACAACGGC (((.(((....))).))) are 43 °C and -33.1 kcal/mol.
The corresponding values for GTCAGAACGAAAGTTGAC (((..(((....)))))) are 36.9 °C and -21.5 kcal/mol.
CGAACGGAAACGTTTCG ((((((....))).))): the Tm in data set [1] was determined as 46.1 °C. Also, the folding enthalpy in data set [2] is -26.2 kcal/mol.
The corresponding values for GAGTCCGAAAGGAACCTC ((((((....)))..))) are 33 °C and -16.5 kcal/mol.
The corresponding values for GACGCCGAAAGGCAAGTC ((((((....)))..))) are 48.9 °C and -19.7 kcal/mol.

Values taken from the array DNA melting data of Ke et al. (doi:10.1101/2024.01.08.574731).
